# Measurements from different studies.
# Compare with care: the assays were run in different laboratories.
# Cell line: A549
# Read-out: cell growth or viability
Structure (SMILES),assay,conditions,inhibition
O=C(CN1C(=O)/C(=C/c2cccc(Br)c2)SC1=S)Nc1ccccc1,MTT,10 µM,25.8%
COc1cc2ncnc(NN=C3C(=O)Nc4ccc(C)cc43)c2cc1OC,,30 µM,20.5%
O=C1Nc2ccc(F)cc2/C1=N/NC(=O)c1cc2ccccc2[nH]1,,30 µM,6.9%
COc1ccc(/C=C2\SC(=S)N(CC(=O)Nc3ccccc3)C2=O)cc1,MTT,10 µM,23%
COc1ccc(-c2nc(NN=C3C(=O)Nc4ccc(Cl)cc43)c3ccccc3n2)cc1OC,,30 µM,10.9%
CN1C(=O)/C(=N\NC(=O)c2cc3ccccc3[nH]2)c2cc(Cl)ccc21,,30 µM,95.8%
COc1cc2ncnc(NN=C3C(=O)Nc4ccc(Br)cc43)c2cc1OC,,10 µM,-4.3%
O=C(N/N=C1\C(=O)N(c2ccccc2)c2ccccc21)c1cc2ccccc2[nH]1,,30 µM,98.5%
O=C(CN1C(=O)/C(=C/c2ccncc2)SC1=S)Nc1ccccc1,MTT,10 µM,25.9%
COc1ccc(-c2nc(NN=C3C(=O)Nc4ccccc43)c3ccccc3n2)cc1OC,,30 µM,58.6%
O=C(CN1C(=O)/C(=C/c2ccc(Cl)cc2)SC1=S)Nc1ccccc1,MTT,10 µM,36.7%
Cc1c(-c2cccc(C(F)(F)F)c2)sc2[nH]c(=O)n([C@H](C)c3cccc4ccccc34)c(=O)c12,,10 µM,> 80%
Cc1ccc2c(c1)C(=NNc1nc3ccccc3n(C)c1=O)C(=O)N2,,30 µM,68.8%
COc1cc(CNC(=O)C[C@H](C)CCC=C(C)C)ccc1OCc1cn(-c2ccc(Cl)cc2)nn1,SRB,10 µM,55%
CCN(CC)CCNC(=O)c1c(C)[nH]c(/C=C2\C(=O)Nc3ccc(F)cc32)c1C,,30 µM,85.7%
O=C(CN1C(=O)/C(=C/c2ccccc2Cl)SC1=S)Nc1ccccc1,MTT,10 µM,20.5%
CN1C(=O)/C(=N\NC(=O)c2cc3ccccc3[nH]2)c2cc(F)ccc21,,30 µM,90.3%
Cn1c(=O)c(NN=C2C(=O)Nc3ccccc32)nc2ccccc21,,30 µM,95.2%
O=C1Nc2ccccc2/C1=N/NC(=O)c1cc2ccccc2[nH]1,,30 µM,90.9%
O=C(CN1C(=O)/C(=C/c2cccc([N+](=O)[O-])c2)SC1=S)Nc1ccccc1,MTT,10 µM,22.2%
